Results: ChEMBL document CHEMBL1159380, “Marine natural products as novel antioxidant prototypes” (J Nat Prod, 2003)
Active and inactive are the calls of the source. No cut-off for these calls is given here.

What was measured:
[1] = test system: HL-60; assay: Antioxidant activity against TPA-induced ROS production in human HL60 cells by 2',7'-dichlorodihydrofluorescein diacetate cellular-based assay; assay type: functional, cell-based
Outline: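 HL-60 cells (1 × 10^6 cells/mL) in RPMI 1640 with 10% FBS and antibiotics, 37 °C, 5% CO2. Cells were pretreated 30 min with a range of test concentrations, then stimulated 30 min with 100 ng/mL TPA, then given DCFH-DA (5 μg/mL) for 15 min. DCF fluorescence was read at 530 nm, and percent inhibition was calculated against TPA-treated controls without test material.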

[2] = test system: Radical scavenging activity; assay: Antioxidant activity assessed as DPPH free radical scavenging activity by TLC […] assay; assay type: functional
Outline: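 Compounds were dissolved in DMSO at 2.0 mg/mL and 4.0 μg of each was spotted onto scored silica gel GF TLC plates. Residual DMSO was removed under vacuum. Plates were sprayed with 0.2% (w/v) DPPH in MeOH and radical scavenging was judged visually 30 min after spraying.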

| Compound | IC50 ([1]; Homo sapiens, HL-60) | IC50 ([1]; hl-60) | Activity [2] | Activity [1] |
| --- | --- | --- | --- | --- |
| Cc1ccc([C@@H](C)CCCC(C)(C)O)c(O)c1 |  |  |  | inactive |
| O=C1O[C@H]([C@@H](O)CO)C(O)=C1O [ASCORBIC ACID] | 9.7 µM |  | Active |  |
| OCc1cc(Br)c(O)c(O)c1Cc1ccc(O)c(Br)c1 [AVRAINVILLEOL] | 6.1 µM |  | Active |  |
| CC(C)=CCC/C(C)=C/Cc1cc(O)c(Br)cc1O [CYMOPOL] | 4 µM |  | Active |  |
| CC1(C)CCC[C@]2(C)[C@H]3C=C4C=C(O)C(=O)C=C4O[C@@]3(C)CC[C@@H]12 [PUUPEHENONE] | 27 µM |  | Active |  |
| VITAMIN E [listing 1 of 2 here] |  | 255 µM |  |  |
| VITAMIN E [listing 2 of 2 here] |  |  | Active |  |

Now from value to compound, other results behind:

| IC50 ([1]; Homo sapiens, HL-60) | IC50 ([1]; hl-60) | Compound | Activity [2] | Activity [1] |
| --- | --- | --- | --- | --- |
| 209 µM |  | CC(C)=CCC[C@H](C)c1ccc(C)cc1O |  |  |
| > 14.6 µM |  | C/C(=C\Cc1cc(O)c(Br)cc1O)CCCC(C)(C)O | Active |  |
| 49 µM |  | CC(=O)OC/C=C(\OC(C)=O)C(C)=O | inactive |  |
| > 55 µM |  | COc1cc2ccnc3c2c(c1OC)NC=C3 [AAPTAMINE] | Active |  |
| 11 µM |  | CCC(C)CC(C(=O)N/C=C\c1c[nH]c2ccccc12)N(C)Cc1ccc(O)cc1 (stereo not given) [ARAGILAMIDE] |  |  |
| 18.3 µM |  | COc1c(OC)c(O)c2c(=O)c(C)c(/C=C/c3cc(OC(C)=O)cc(OC(C)=O)c3)oc2c1OC [HORMOTHAMNIONE DIACETATE] | inactive |  |
| > 31 µM |  | COc1c(OC)c(O)c2c(=O)c(C)c(/C=C/c3cc(O)cc(O)c3)oc2c1OC [HORMOTHAMNIONE] |  |  |
| > 55 µM |  | COc1cc2ccnc3c2c(c1O)N(C)C=C3 [ISOAAPTAMINE] | Active |  |
| > 23 µM |  | O=C1C(C2=C3c4ccccc4NC3/C(=C\c3ccc(O)cc3)C2=O)=C2C(=Nc3ccccc32)/C1=C\c1ccc(O)cc1 (stereo not given) [SCYTONEMIN] |  |  |
